What was measured:
Aurora kinase A = molecular target: T1, Aurora kinase A (Homo sapiens, UniProt O14965); test: Inhibition of Aurora A (unknown origin) using FAM-labelled peptide as substrate pretreated for 10 mins followed by substrate addition and measured after 60 mins by fluorescence assay
T1 sequence (O14965 whole entry): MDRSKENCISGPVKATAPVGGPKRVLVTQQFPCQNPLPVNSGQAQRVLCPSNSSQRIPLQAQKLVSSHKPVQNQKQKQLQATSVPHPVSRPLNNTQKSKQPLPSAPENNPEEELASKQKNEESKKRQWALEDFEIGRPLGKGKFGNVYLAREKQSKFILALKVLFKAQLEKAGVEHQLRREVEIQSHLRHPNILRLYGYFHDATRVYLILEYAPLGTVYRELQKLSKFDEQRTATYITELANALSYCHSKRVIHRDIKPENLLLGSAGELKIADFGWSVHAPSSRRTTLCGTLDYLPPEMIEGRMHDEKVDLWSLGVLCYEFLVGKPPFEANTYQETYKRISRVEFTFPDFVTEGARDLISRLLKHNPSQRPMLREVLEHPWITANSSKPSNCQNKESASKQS
Method in brief: (§1)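 Kinase IC50 values are the mean of at least two independent experiments; selectivity is the Aurora A/B ratio of these IC50s.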

Aurora kinase B = Aurora kinase B (Homo sapiens, UniProt Q96GD4); test: Inhibition of Aurora B (unknown origin) using FAM-labelled peptide as substrate pretreated for 10 mins followed by substrate addition and measured after 60 mins by fluorescence assay; method in brief: as §1
Aurora kinase B, sequence (Q96GD4 whole entry): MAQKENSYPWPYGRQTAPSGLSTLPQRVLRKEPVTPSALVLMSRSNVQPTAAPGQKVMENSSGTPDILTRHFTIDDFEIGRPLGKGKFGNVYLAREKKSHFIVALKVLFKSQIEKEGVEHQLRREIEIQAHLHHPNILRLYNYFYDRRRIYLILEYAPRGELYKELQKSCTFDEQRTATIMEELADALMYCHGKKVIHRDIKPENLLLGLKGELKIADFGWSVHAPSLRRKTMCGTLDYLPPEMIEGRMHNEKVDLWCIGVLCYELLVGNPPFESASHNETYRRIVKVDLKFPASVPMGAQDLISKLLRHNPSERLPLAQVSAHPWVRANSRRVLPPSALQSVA

Homo sapiens = organism: Homo sapiens; test: Selectivity ratio of IC50 for Aurora B (unknown origin) to IC50 for Aurora A (unknown origin)
K562 = test: Antiproliferative activity against human K562 cells after 48 hrs by CCK8 assay; type: functional, cell-based
MCF7 = test: Antiproliferative activity against human MCF7 cells after 48 hrs by CCK8 assay; type: functional, cell-based
HeLa = test: Antiproliferative activity against human HeLa cells after 48 hrs by CCK8 assay; type: functional, cell-based
DU-145 = test: Antiproliferative activity against human DU145 cells after 48 hrs by CCK8 assay; type: functional, cell-based; settings: DU-145, 48 h
MOLT-4 = test: Antiproliferative activity against human MOLT4 cells after 48 hrs by CCK8 assay; type: functional, cell-based
MDA-MB-231 = test: Antiproliferative activity against human MDA-MB-231 cells after 48 hrs by CCK8 assay; type: functional, cell-based; settings: MDA-MB-231, 48 h
SK-BR-3 = test: Antiproliferative activity against human SKBR3 cells after 48 hrs by CCK8 assay; type: functional, cell-based
[1] = Homo sapiens, K562, 48 h, read-out: IC50
[2] = Homo sapiens, MCF7, 48 h, read-out: IC50
[3] = Homo sapiens, HeLa, 48 h, read-out: IC50
[4] = Homo sapiens, MOLT-4, 48 h, read-out: IC50
[5] = Homo sapiens, SK-BR-3, 48 h, read-out: IC50

SMILES | IC50 (Aurora kinase A) | IC50 (Aurora kinase B) | Ratio IC50 (Homo sapiens) | IC50 (K562; [1]) | IC50 (MCF7; [2]) | IC50 (HeLa; [3]) | IC50 (DU-145) | IC50 (MOLT-4; [4]) | IC50 (MDA-MB-231) | IC50 (SK-BR-3; [5]) | IC50 (K562; k562) | IC50 (MCF7; mcf7) | IC50 (HeLa; hela) | IC50 (SK-BR-3; sk-br-3) | IC50 (MOLT-4; molt-4)
Cc1cc(Nc2nc(-c3ccccc3)nc3cc(N4CCC(C(=O)O)CC4)ccc23)n[nH]1 | 0.006 µM | 0.127 µM | 20 | 5.52 µM | 6.04 µM | 1.86 µM | 21.5 µM | 2.2 µM | 10.5 µM | 16.3 µM |  |  |  |  | 
Cc1cc(Nc2nc(Cc3ccccc3)nc3ccccc23)n[nH]1 | 0.069 µM | 1.27 µM | 18 | 2.29 µM | 13.3 µM | 1.52 µM | 4.44 µM | 5.79 µM | 3.12 µM | 9.1 µM |  |  |  |  | 
COc1cccc2c(Nc3cc(C)[nH]n3)nc(Cc3ccccc3)nc12 | 0.041 µM | 0.893 µM | 22 | 1.44 µM | 6.28 µM | 1.45 µM | > 10 µM | 4.81 µM | 2.62 µM | 2.72 µM |  |  |  |  | 
Cc1ccc(C(=O)c2nc(Nc3cc(C)[nH]n3)c3ccc(Cl)cc3n2)cc1 | 1.3 µM | > 100 µM | > 77 |  |  |  | 16 µM |  | > 30 µM |  | Not Active | Not Active | Not Active | Not Active | 
COc1cccc(OC)c1C(=O)c1nc(Nc2cc(C)[nH]n2)c2ccc(N3CCC(C(=O)OC(C)(C)C)CC3)cc2n1 | 0.217 µM | > 60 µM | > 276 | 0.373 µM | 1.51 µM | 0.526 µM | 3.61 µM |  | 1.38 µM | 2.75 µM |  |  |  |  | 
Cc1cc(Nc2nc(C(C)C)nc3ccccc23)n[nH]1 | 0.103 µM | 1.15 µM | 11 | 3.92 µM | 10.7 µM | 2.81 µM | 7.43 µM |  | 4.8 µM | 11.9 µM |  |  |  |  | 
Cc1cc(Nc2nc(-c3ccccc3)nc3cc(Cl)ccc23)n[nH]1 | 0.132 µM |  |  |  | > 30 µM | > 30 µM | > 30 µM |  | > 30 µM |  | Not Active |  |  | Not Active | Not Active
CN1CCN(c2ccc3c(Nc4cc[nH]n4)nc(-c4ccccc4)nc3c2)CC1 | 5.95 µM | 14.4 µM | 2.4 | 6.75 µM | 7.88 µM | 7.85 µM | 5.27 µM |  | 3.98 µM | 6.12 µM |  |  |  |  | 
Cc1cc(Nc2nc(-c3ccccc3)nc3c([N+](=O)[O-])cccc23)n[nH]1 | 0.174 µM | 4.59 µM | 26 | 6.43 µM | 4.53 µM | 2.46 µM | 6.62 µM | 6.48 µM | 3.47 µM | 4.59 µM |  |  |  |  | 
Cc1cc(Nc2nc(C(=O)c3ccccc3)nc3ccccc23)n[nH]1 | 0.188 µM | 11.5 µM | 61 | > 30 µM | > 30 µM | 5.22 µM | > 30 µM | 8.82 µM | 17 µM | 14.7 µM |  |  |  |  | 
Cc1cc(Nc2nc(-c3ccccc3)nc3ccccc23)[nH]n1 | 0.028 µM | 0.858 µM |  |  |  |  |  |  |  |  |  |  |  |  | 
Cc1cc(Nc2nc(-c3ccccc3)nc3cc([N+](=O)[O-])ccc23)n[nH]1 | 0.325 µM | > 100 µM | > 308 | 12 µM | > 30 µM | 10.1 µM | 7.36 µM |  | 9.83 µM | 8.86 µM |  |  |  |  | 
COc1ccc(C(=O)c2nc(Nc3cc(C)[nH]n3)c3ccc(Cl)cc3n2)cc1 | 0.744 µM | > 100 µM | > 134 |  |  | > 30 µM | 12.5 µM |  | 12.3 µM |  | Not Active | Not Active |  | Not Active | 
Cc1cc(Nc2nc(-c3ccccc3)nc3cc(N4CCN(C)CC4)ccc23)n[nH]1 | 0.01 µM | 0.27 µM | 30 | 0.191 µM | 0.654 µM | 0.179 µM | 0.409 µM | 0.149 µM | 0.142 µM | 2.49 µM |  |  |  |  | 
Cc1cc(Nc2nc(-c3ccccc3)nc3cc(F)ccc23)n[nH]1 | 0.072 µM | 6.28 µM | 88 | > 30 µM | > 30 µM | 9.7 µM | > 30 µM |  | 11.2 µM | 10.7 µM |  |  |  |  | Not Active
Cc1cc(Nc2nc(-c3ccc4ccccc4c3)nc3ccccc23)n[nH]1 | 0.128 µM | 5.07 µM | 40 | 15 µM | > 30 µM | 3.75 µM | 10.4 µM | 10.4 µM | 11 µM | 7.15 µM |  |  |  |  | 
COc1cccc2c(Nc3cc(C)[nH]n3)nc(-c3ccccc3)nc12 | 0.025 µM | 0.547 µM | 21 | 2.3 µM | 4.17 µM | 0.817 µM | 6.36 µM | 2.86 µM | 1.9 µM | 1.85 µM |  |  |  |  | 
Cc1cc(Nc2nc(-c3ccccc3)nc3ccccc23)n[nH]1 |  |  | 30 | 2.99 µM | 6.16 µM | 0.883 µM | 7.99 µM | 5.15 µM | 2.88 µM | 2.54 µM |  |  |  |  | 
COc1ccc2c(Nc3cc(C)[nH]n3)nc(-c3ccccc3)nc2c1 | 0.034 µM | 0.773 µM | 22 | 2.12 µM | 3.6 µM | 1.31 µM | 4.73 µM | 1.2 µM | 1.32 µM | 2.03 µM |  |  |  |  | 

Source: ChEMBL document CHEMBL4270643, “Structure-based drug design: Synthesis and biological evaluation of quinazolin-4-amine derivatives as selective Aurora A kinase inhibitors” (Eur J Med Chem, 2018)
